From publication PMC6226330 (ACS Infectious Diseases, 2018)
Read-outs that look alike come from different tables or passages of the source.

Experiments:
S. aureus [1] = assay: Compartment PK model of dynamic 2-[18F]F-PABA PET data; assay type: in vivo, rat; conditions: after 2 h, simulation with compartment PK model
In short: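 Dynamic PET data came from blood and the infected right triceps of S. aureus-infected rats. Specific and nonspecific activities at the sites were then simulated.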

MSSA and MRSA = assay type: in vivo, rat
In short: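 Female Sprague-Dawley rats (10 weeks) received 50 μL S. aureus Newman (MSSA) in the right triceps and MRSA ATCC BAA1762 in the left triceps, each at 8 log10 CFU. Oxacillin began 2–4 h after infection: 4 subcutaneous 200 mg/kg doses over 20 h. Tracer was 22.2–44.4 MBq in saline by tail-vein catheter under anesthesia. PET/CT was done 2–4 h after the last dose.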

S. aureus [2] = assay: In vitro uptake of 2-[18F]F-PABA by S. aureus; assay type: cell-based
In short: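 Cells were incubated with 10 kBq/mL 2-[18F]F-PABA at 37 °C with rapid agitation, with graded PABA concentrations for blocking. Cells were then pelleted, washed three times in PBS, and gamma-counted. At least six replicates were run per point. Data were expressed as percentage or normalized to total protein (Bradford).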

S. aureus (Newman) [3] = assay: Mouse S. aureus thigh infection model, PET and ex vivo biodistribution; assay type: in vivo
S. aureus (Newman) [4] = assay: Rat triceps infection versus sterile inflammation model, PET/CT and ex vivo; assay type: in vivo; conditions: for infected triceps to inflamed triceps ratio: PET; for PET signal at infection site versus sterile inflammation: [18F]FDG PET, 60–80 min postinjection, P = 0.2, n = 4
In short: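 Rats received live S. aureus Newman (50 μL) in the right triceps and heat-killed bacteria in BHI (50 μL) in the left. After 20–24 h, tracer was given IV and dynamic PET/CT run up to 120 min. Uptake was %ID/cc, with blood taken from the left ventricle (n = 7, mean ± SEM). Ex vivo gamma counting gave %ID/g (n = 6). Groups were compared by two-tailed Mann-Whitney U test.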

S. aureus [5] = assay type: in vivo, rat; conditions: tracer containing 2 mg 19F-PABA, two hours after injection, ex vivo
In short: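 Rats carried live S. aureus Newman in the right triceps and heat-killed bacteria in BHI in the left triceps (sterile inflammation). They received 29.6–37 MBq tracer spiked with 2 mg 19F-PABA via the tail vein. At 2 h animals were sacrificed. Organ radioactivity was gamma-counted and bacterial load determined by plating and CFU enumeration.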

J774 murine macrophages = assay: In vitro uptake of 2-[18F]F-PABA by mammalian cells; assay type: cell-based
In short: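 J774.1 murine macrophages were cultured in RPMI GlutaMAX with 10% heat-inactivated FBS at 37 °C, 5% CO2. Tracer accumulation was gamma-counted in parallel with bacterial strains. At least six replicates were run. Values were expressed as percentage or normalized to total protein (Bradford).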

MSSA = assay: Bacterial burden ex vivo; assay type: in vivo, rat; conditions: four doses of 200 mg/kg subcutaneously over 20 h; untreated 8.4 ± 0.1
MRSA = assay: Bacterial burden ex vivo; assay type: in vivo, rat; conditions: four doses of 200 mg/kg subcutaneously over 20 h; untreated 9.0 ± 0.2
[6] = group not treated with oxacillin
[7] = oxacillin-treated, four doses of 200 mg/kg

For Nc1ccc(C(=O)O)c([18F])c1 [2-[^18F]F-PABA, 2-[^18F]fluoro-p-aminobenzoic acid], the “share of total activity at site of infection from specific accumulation” value (S. aureus [1]) was roughly 60%, the “PET signal in left triceps (MRSA infection)” value (MSSA and MRSA; [6]) was 0.096 ± 0.039 %ID/cc and the “PET signal in right triceps (MSSA infection)” value (MSSA and MRSA; [6]) was 0.087 ± 0.041 %ID/cc. The “PET signal in left triceps (MRSA infection)” value (MSSA and MRSA; [7]) was 0.079 ± 0.036 %ID/cc, the “PET signal in right triceps (MSSA infection)” value (MSSA and MRSA; [7]) was 0.025 ± 0.015 %ID/cc and the “accumulation in viable versus heat-killed bacteria” value (S. aureus [2]; S. aureus ATCC 29213) was “rapidly accumulated in viable cells but not in heat-killed bacteria”. For the same molecule, the “accumulation in clinical strains” value (S. aureus [2]; four MSSA and six MRSA clinical strains) was “accumulates in all the clinical strains tested”, the “tracer level in infected versus uninfected thighs” value (S. aureus (Newman) [3]; mouse thigh infection) was “significantly higher levels of tracer were found in the infected thighs than in uninfected thighs” and the elimination (S. aureus (Newman) [3]; mouse, PET and ex vivo tissue analysis) was “rapidly eliminated mainly through renal clearance”. For the same molecule, the “infected triceps to inflamed triceps ratio” value (S. aureus (Newman) [4]; 60 min) was 5.52, the “infected triceps to inflamed triceps ratio” value (S. aureus (Newman) [4]; 120 min) was 7.95 and the “infected triceps to inflamed triceps ratio” value (S. aureus (Newman) [4]; after 10 min) was roughly 2 fold. For the same molecule, the “signal in infected triceps compared to inflamed muscle” value (S. aureus (Newman) [4]; post-mortem ex vivo analysis, %ID/g) was 4.30 ± 0.82, the “ratio of 2-[18F]F-PABA in infected triceps compared to inflamed muscle” value (S. aureus [5]) was 9.38 ± 2.43 and the “accumulation in mammalian cells” value (J774 murine macrophages) was “not in mammalian cells”.
For OC[C@H]1OC(O)[C@H]([18F])[C@@H](O)[C@@H]1O (stereo partly shown) [[^18F]FDG, [^18F]fluorodeoxyglucose, reference compound], the “PET signal at infection site versus sterile inflammation” value (S. aureus (Newman) [4]) was “not significantly different” and the “PET signal at infection site versus sterile inflammation” value (S. aureus (Newman) [4]; listed as [^18F]F-FDG) was “no difference”.
With Cc1onc(-c2ccccc2)c1C(=O)N[C@@H]1C(=O)N2[C@@H]1SC(C)(C)[C@@H]2C(=O)O [oxacillin] the “bacterial burden in right triceps (MSSA infection)” value (MSSA) was 6.4 ± 0.4 log10 CFU/g and the “bacterial burden in left triceps (MRSA infection)” value (MRSA) was 8.2 ± 0.3 log10 CFU/g.
